Test results reported in ChEMBL document CHEMBL1158182, “Antifungal activity of chalcones: a mechanistic study using various yeast strains” (Eur J Med Chem, 2008).
≈ marks a conversion by molar mass, not a printed value.

Experiments:
Assay type in all cases: functional
Saccharomyces cerevisiae [1] = assay: Antifungal activity against haploid Saccharomyces cerevisiae 1S by agar dilution method
How it was run: (§1)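 S. cerevisiae and K. lactis strains were tested by agar dilution on rich YPD agar at 30 °C. Compound stocks in 96% EtOH were added to the medium to give […]. Cells were suspended in water, serially diluted to 10^9–10^3 cells/ml, and plated with a metal replicator. MIC was read from growth.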

Saccharomyces cerevisiae [2] = assay: Antifungal activity against diploid Saccharomyces cerevisiae PV-2 by agar dilution method
How it was run: (§2)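 MICs by agar dilution on rich YPD medium. Compounds were added from 96% EtOH stocks to give final agar concentrations of 20 to 50 (units as printed in the source). Cells were suspended in water, serially diluted to 10^9, 10^7, 10^5 and 10^3 cells/ml, and spotted onto agar with a metal replicator. Incubation was at 37 °C for H. polymorpha and 30 °C for S. cerevisiae.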

Saccharomyces cerevisiae [3] = assay: Antifungal activity against diploid Saccharomyces cerevisiae PV-3 by agar dilution method; how it was run: as §2
Saccharomyces cerevisiae [4] = assay: Antifungal activity against haploid Saccharomyces cerevisiae 1169 by agar dilution method; how it was run: as §1
Saccharomyces cerevisiae [5] = assay: Antifungal activity against haploid Saccharomyces cerevisiae 2180 by agar dilution method; how it was run: as §1
Saccharomyces cerevisiae [6] = assay: Antifungal activity against diploid Saccharomyces cerevisiae 1a by agar dilution method; how it was run: as §1
Saccharomyces cerevisiae [7] = assay: Antifungal activity against diploid Saccharomyces cerevisiae 29a by agar dilution method; how it was run: as §1
Saccharomyces cerevisiae [8] = assay: Antifungal activity against haploid Saccharomyces cerevisiae Sigma 1278b by agar dilution method; how it was run: as §1
Saccharomyces cerevisiae [9] = assay: Antifungal activity against haploid Saccharomyces cerevisiae D3C by agar dilution method; how it was run: as §2
Saccharomyces cerevisiae [10] = assay: Antifungal activity against haploid Saccharomyces cerevisiae FY4 by agar dilution method; how it was run: as §1
Saccharomyces cerevisiae [11] = assay: Antifungal activity against haploid Saccharomyces cerevisiae 10560-6B by agar dilution method; how it was run: as §1
Saccharomyces cerevisiae [12] = assay: Antifungal activity against haploid Saccharomyces cerevisiae YSH1170 by agar dilution method; how it was run: as §1
Saccharomyces cerevisiae [13] = assay: Antifungal activity against haploid Saccharomyces cerevisiae YSH1171 by agar dilution method; how it was run: as §1
Ogataea angusta [14] = assay: Antifungal activity against Hansenula polymorpha WT1 with ade1 ura3 genotype by agar dilution method
How it was run: (§3)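 H. polymorpha strains were tested by agar dilution on rich YPD agar at 37 °C. Compound stocks in 96% EtOH were mixed into the medium to give […]. Cells were suspended in water, serially diluted to 10^9, 10^7, 10^5 and 10^3 cells/ml, and applied to the agar with a metal replicator. MIC was read from growth.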

Ogataea angusta [15] = assay: Antifungal activity against Hansenula polymorpha WT2 with ade1 met6 genotype by agar dilution method; how it was run: as §3
Ogataea angusta [16] = assay: Antifungal activity against Hansenula polymorpha CD1 with ade1 leu2 cds1 genotype by agar dilution method; how it was run: as §3
Ogataea angusta [17] = assay: Antifungal activity against Hansenula polymorpha CD2 with ade1 leu2 cds2 genotype by agar dilution method; how it was run: as §3
Ogataea angusta [18] = assay: Antifungal activity against Hansenula polymorpha CD3 with ade1 leu2 cds3 genotype by agar dilution method; how it was run: as §3
Ogataea angusta [19] = assay: Antifungal activity against Hansenula polymorpha WA1 with ade1 leu2 gsh1 genotype by agar dilution method; how it was run: as §2
Ogataea angusta [20] = assay: Antifungal activity against Hansenula polymorpha 2a with arg1 leu2 ura3 cys1 genotype by agar dilution method; how it was run: as §3
Ogataea angusta [21] = assay: Antifungal activity against Hansenula polymorpha 2b with arg1 ade1 leu2 genotype by agar dilution method; how it was run: as §3
Ogataea angusta [22] = assay: Antifungal activity against Hansenula polymorpha D22 with arg1/arg1 ade1/ADE1 leu2/leu2 URA3/ura3 CYS1/cys1 genotype by agar dilution method; how it was run: as §3
Ogataea angusta [23] = assay: Antifungal activity against Hansenula polymorpha M2 with met2 genotype by agar dilution method; how it was run: as §3
Ogataea angusta [24] = assay: Antifungal activity against Hansenula polymorpha MC1 with met2 cys1 genotype by agar dilution method; how it was run: as §3
Ogataea angusta [25] = assay: Antifungal activity against Hansenula polymorpha AS1 with arg1 gsh2delta genotype by agar dilution method; how it was run: as §3
Ogataea angusta [26] = assay: Antifungal activity against Hansenula polymorpha M4 with met4 genotype by agar dilution method; how it was run: as §3
Ogataea angusta [27] = assay: Antifungal activity against Hansenula polymorpha AU05 with ade3 ura3 genotype by agar dilution method; how it was run: as §3
Ogataea angusta [28] = assay: Antifungal activity against Hansenula polymorpha CTA1 with leu2 cat1 genotype by agar dilution method; how it was run: as §2
Ogataea angusta [29] = assay: Antifungal activity against Hansenula polymorpha R3 with rgh3 genotype by agar dilution method; how it was run: as §3
Ogataea angusta [30] = assay: Antifungal activity against Hansenula polymorpha CRD2 with leu2 CDR2 genotype by agar dilution method; how it was run: as §3
Kluyveromyces lactis [31] = assay: Antifungal activity against Kluyveromyces lactis 2-18B with MATalpha metA1 ura3 leu2 genotype by agar dilution method; how it was run: as §1
Kluyveromyces lactis [32] = assay: Antifungal activity against Kluyveromyces lactis 1-6A with MATalpha uraA lys arg genotype by agar dilution method; how it was run: as §1
Kluyveromyces lactis [33] = assay: Antifungal activity against Kluyveromyces lactis 2-19B with MATalpha ura lys arg genotype by agar dilution method; how it was run: as §1

Row | SMILES | MIC (Saccharomyces cerevisiae [1]) | MIC (Saccharomyces cerevisiae [2]) | MIC (Saccharomyces cerevisiae [3]) | MIC (Saccharomyces cerevisiae [4]) | MIC (Saccharomyces cerevisiae [5]) | MIC (Saccharomyces cerevisiae [6]) | MIC (Saccharomyces cerevisiae [7]) | MIC (Saccharomyces cerevisiae [8]) | MIC (Saccharomyces cerevisiae [9]) | MIC (Saccharomyces cerevisiae [10]) | MIC (Saccharomyces cerevisiae [11]) | MIC (Saccharomyces cerevisiae [12]) | MIC (Saccharomyces cerevisiae [13]) | MIC (Ogataea angusta [14]) | MIC (Ogataea angusta [15]) | MIC (Ogataea angusta [16]) | MIC (Ogataea angusta [17]) | MIC (Ogataea angusta [18]) | MIC (Ogataea angusta [20]) | MIC (Ogataea angusta [21]) | also measured
1 | O=C(/C=C/c1cccc(O)c1)c1ccccc1 [3-HYDROXY CHALCONE] | 25 µg/mL (≈ 111 µM) | 25 µg/mL (≈ 111 µM) | 25 µg/mL (≈ 111 µM) | 30 µg/mL (≈ 134 µM) | 25 µg/mL (≈ 111 µM) | 25 µg/mL (≈ 111 µM) | 25 µg/mL (≈ 111 µM) | 25 µg/mL (≈ 111 µM) | 25 µg/mL (≈ 111 µM) | 25 µg/mL (≈ 111 µM) | 25 µg/mL (≈ 111 µM) | 25 µg/mL (≈ 111 µM) | 20 µg/mL (≈ 89.2 µM) | 35 µg/mL (≈ 156 µM) | 25 µg/mL (≈ 111 µM) | 25 µg/mL (≈ 111 µM) | 25 µg/mL (≈ 111 µM) | 25 µg/mL (≈ 111 µM) | 25 µg/mL (≈ 111 µM) | 25 µg/mL (≈ 111 µM) | MIC (Ogataea angusta [19]): < 20 µg/mL; MIC (Ogataea angusta [22]): 25 µg/mL (≈ 111 µM); MIC (Ogataea angusta [23]): 25 µg/mL (≈ 111 µM); MIC (Ogataea angusta [24]): 20 µg/mL (≈ 89.2 µM); MIC (Ogataea angusta [25]): 20 µg/mL (≈ 89.2 µM); MIC (Ogataea angusta [26]): 30 µg/mL (≈ 134 µM); MIC (Ogataea angusta [27]): 35 µg/mL (≈ 156 µM); MIC (Ogataea angusta [28]): 35 µg/mL (≈ 156 µM); MIC (Ogataea angusta [29]): 20 µg/mL (≈ 89.2 µM); MIC (Ogataea angusta [30]): 20 µg/mL (≈ 89.2 µM); MIC (Kluyveromyces lactis [31]): < 20 µg/mL; MIC (Kluyveromyces lactis [32]): < 20 µg/mL; MIC (Kluyveromyces lactis [33]): < 20 µg/mL
2 | O=C(/C=C/c1cccc(O)c1)c1ccc(Cl)cc1 | 20 µg/mL (≈ 77.3 µM) | 18 µg/mL (≈ 69.6 µM) | 15 µg/mL (≈ 58 µM) | 20 µg/mL (≈ 77.3 µM) | 16 µg/mL (≈ 61.8 µM) | 20 µg/mL (≈ 77.3 µM) | 25 µg/mL (≈ 96.6 µM) | 15 µg/mL (≈ 58 µM) | 20 µg/mL (≈ 77.3 µM) | 18 µg/mL (≈ 69.6 µM) | 15 µg/mL (≈ 58 µM) | 15 µg/mL (≈ 58 µM) | 18 µg/mL (≈ 69.6 µM) | 25 µg/mL (≈ 96.6 µM) | < 20 µg/mL | < 20 µg/mL | < 20 µg/mL | < 20 µg/mL | < 20 µg/mL | 25 µg/mL (≈ 96.6 µM) | MIC (Ogataea angusta [22]): < 20 µg/mL; MIC (Ogataea angusta [23]): 25 µg/mL (≈ 96.6 µM); MIC (Ogataea angusta [24]): < 20 µg/mL; MIC (Ogataea angusta [25]): < 20 µg/mL; MIC (Ogataea angusta [26]): 25 µg/mL (≈ 96.6 µM); MIC (Ogataea angusta [27]): 25 µg/mL (≈ 96.6 µM); MIC (Ogataea angusta [28]): 25 µg/mL (≈ 96.6 µM); MIC (Ogataea angusta [29]): < 20 µg/mL; MIC (Ogataea angusta [30]): < 20 µg/mL; MIC (Kluyveromyces lactis [31]): < 20 µg/mL; MIC (Kluyveromyces lactis [32]): < 20 µg/mL; MIC (Kluyveromyces lactis [33]): < 20 µg/mL
